One may read the pKi as the Ki on a negative log10 scale, so that one unit is a factor of ten.

pKi: −log10 of the molar value.

Conditions in all cases: read-out: Ki app
The target of one assay is Neprilysin (Homo sapiens, UniProt P08473). Kind of assay: Inhibition of human recombinant NEP by fluorescence assay. In a few lines: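 Recombinant human NEP at 0.15 nM was assayed with 2 μM FAM-[…]TAMRA)-NH2 substrate. Inhibitor was pre-incubated, then substrate added. Fluorescence gave Ki App, with average %CV 43%.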
Chain of Neprilysin (P08473 whole entry): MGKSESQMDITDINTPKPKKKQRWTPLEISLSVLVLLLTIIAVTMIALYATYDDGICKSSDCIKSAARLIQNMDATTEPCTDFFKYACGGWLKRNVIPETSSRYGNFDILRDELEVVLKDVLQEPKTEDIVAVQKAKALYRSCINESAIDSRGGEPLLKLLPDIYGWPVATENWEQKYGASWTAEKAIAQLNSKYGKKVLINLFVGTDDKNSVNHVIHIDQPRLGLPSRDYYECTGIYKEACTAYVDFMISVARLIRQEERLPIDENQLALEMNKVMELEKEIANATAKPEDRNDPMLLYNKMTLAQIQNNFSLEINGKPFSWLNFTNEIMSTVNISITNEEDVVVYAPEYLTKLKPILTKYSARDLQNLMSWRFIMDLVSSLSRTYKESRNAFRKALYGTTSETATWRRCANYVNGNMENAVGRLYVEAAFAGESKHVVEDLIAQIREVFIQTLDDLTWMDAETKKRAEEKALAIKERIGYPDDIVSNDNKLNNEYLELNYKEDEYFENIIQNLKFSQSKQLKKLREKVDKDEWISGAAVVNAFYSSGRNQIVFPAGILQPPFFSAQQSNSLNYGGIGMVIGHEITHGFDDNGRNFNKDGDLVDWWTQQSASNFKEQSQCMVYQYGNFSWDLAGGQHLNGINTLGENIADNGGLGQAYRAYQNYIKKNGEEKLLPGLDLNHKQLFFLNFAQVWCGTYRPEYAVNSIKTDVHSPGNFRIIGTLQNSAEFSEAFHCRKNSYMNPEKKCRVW
Assay [1] deals with Angiotensin-converting enzyme 2 (Homo sapiens, UniProt Q9BYF1). Kind of assay: Inhibition of human recombinant ACE2 by fluorescence assay. In a few lines: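 Fluorescence assay with 0.4 nM recombinant human ACE2 and 30 μM MCA-Tyr-Val-Ala-Asp-Ala-Pro-Lys(DNP)-OH substrate. Pre-incubation with inhibitor preceded substrate addition. Apparent Ki was reported, with average %CV 45%. Thiols were diluted from 10 mM stocks in 50% aqueous acetonitrile just before assay.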
Chain of Angiotensin-converting enzyme 2 (Q9BYF1 whole entry): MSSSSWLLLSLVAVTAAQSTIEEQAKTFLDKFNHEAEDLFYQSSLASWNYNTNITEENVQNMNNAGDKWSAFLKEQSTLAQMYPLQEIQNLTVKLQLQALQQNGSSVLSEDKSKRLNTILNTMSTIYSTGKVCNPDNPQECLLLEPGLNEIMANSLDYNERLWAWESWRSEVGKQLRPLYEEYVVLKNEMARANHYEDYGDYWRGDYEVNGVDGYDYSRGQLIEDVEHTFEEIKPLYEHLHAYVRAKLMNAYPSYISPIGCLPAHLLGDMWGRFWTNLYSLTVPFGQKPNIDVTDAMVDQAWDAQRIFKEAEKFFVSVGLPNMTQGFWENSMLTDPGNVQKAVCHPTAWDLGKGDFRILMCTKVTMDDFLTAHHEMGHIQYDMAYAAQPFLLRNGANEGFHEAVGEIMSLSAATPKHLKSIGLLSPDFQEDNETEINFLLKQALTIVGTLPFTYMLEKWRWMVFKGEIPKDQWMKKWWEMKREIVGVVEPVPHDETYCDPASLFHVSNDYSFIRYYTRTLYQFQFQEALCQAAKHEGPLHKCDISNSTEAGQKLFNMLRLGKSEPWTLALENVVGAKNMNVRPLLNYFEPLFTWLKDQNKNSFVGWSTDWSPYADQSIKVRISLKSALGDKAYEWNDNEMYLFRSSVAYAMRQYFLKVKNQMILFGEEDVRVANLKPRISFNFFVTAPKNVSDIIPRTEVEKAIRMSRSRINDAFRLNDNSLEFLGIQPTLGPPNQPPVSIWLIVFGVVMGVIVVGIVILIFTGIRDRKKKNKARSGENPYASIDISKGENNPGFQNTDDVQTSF

Assay [2] has as its target Angiotensin-converting enzyme (Homo sapiens, UniProt P12821). Description: Inhibition of human recombinant ACE by fluorescence assay. In a few lines: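 Recombinant human ACE at 0.5 nM was incubated with 10 μM MCA-Ala-Ser-Asp-Lys-Dap(DNP)-OH substrate. Buffer was 1 μM Zn(OAc)2, 100 μM TCEP reducing agent, 50 mM Hepes, 300 μM CHAPS and 300 mM NaCl, pH 7.5. Inhibitor was pre-incubated before substrate was added. Fluorescence read-out gave apparent Ki.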

For the next assay, the target named is T1, Carboxypeptidase A1 (Homo sapiens, UniProt P15085).
T1 sequence (P15085 whole entry): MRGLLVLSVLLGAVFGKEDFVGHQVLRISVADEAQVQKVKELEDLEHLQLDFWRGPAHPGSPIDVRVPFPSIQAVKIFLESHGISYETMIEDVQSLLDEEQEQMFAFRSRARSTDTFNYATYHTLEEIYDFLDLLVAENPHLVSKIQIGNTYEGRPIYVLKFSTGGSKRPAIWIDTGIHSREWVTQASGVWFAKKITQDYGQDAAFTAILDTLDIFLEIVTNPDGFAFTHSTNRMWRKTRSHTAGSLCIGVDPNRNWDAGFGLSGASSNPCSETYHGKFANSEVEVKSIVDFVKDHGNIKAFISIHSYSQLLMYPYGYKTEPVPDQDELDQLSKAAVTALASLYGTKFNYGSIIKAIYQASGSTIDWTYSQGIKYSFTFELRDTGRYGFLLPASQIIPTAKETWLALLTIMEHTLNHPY
Description: Inhibition of human recombinant carboxy peptidase A1 by fluorescence assay.

Chain of Angiotensin-converting enzyme (P12821 whole entry): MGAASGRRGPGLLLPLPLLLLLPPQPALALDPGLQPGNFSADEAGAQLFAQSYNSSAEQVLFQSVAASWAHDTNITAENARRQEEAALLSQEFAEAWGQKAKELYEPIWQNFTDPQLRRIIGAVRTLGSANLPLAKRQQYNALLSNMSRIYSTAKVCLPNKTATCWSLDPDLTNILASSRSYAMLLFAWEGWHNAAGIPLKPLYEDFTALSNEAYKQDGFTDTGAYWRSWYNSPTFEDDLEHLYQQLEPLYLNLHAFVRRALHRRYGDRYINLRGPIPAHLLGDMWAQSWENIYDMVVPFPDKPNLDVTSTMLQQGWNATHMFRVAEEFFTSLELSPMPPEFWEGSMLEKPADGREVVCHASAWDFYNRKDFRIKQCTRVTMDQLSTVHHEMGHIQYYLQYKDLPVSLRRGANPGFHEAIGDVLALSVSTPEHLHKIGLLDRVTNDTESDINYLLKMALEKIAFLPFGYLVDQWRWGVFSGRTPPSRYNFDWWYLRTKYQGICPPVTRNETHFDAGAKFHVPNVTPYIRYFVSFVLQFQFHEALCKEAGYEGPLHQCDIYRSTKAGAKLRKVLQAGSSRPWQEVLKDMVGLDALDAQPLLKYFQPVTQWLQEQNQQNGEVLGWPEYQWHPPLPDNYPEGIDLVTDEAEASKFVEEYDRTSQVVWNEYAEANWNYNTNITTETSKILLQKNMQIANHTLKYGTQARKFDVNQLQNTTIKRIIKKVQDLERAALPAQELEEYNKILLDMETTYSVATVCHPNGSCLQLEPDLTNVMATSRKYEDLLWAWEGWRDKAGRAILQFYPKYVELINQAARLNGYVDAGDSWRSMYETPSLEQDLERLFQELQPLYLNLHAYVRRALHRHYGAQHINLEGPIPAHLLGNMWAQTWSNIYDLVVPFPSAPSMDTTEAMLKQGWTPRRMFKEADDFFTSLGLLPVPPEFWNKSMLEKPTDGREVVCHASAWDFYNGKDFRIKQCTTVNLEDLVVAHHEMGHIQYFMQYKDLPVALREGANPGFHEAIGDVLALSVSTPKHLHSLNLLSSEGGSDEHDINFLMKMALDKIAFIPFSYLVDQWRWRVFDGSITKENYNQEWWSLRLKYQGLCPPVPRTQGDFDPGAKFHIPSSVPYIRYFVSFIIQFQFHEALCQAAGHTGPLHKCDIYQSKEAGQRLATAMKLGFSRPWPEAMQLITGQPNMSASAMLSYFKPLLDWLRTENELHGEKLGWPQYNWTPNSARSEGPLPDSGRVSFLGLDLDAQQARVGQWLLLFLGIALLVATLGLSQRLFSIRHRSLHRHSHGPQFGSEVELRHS

`CC(C)C[C@H](S)C(=O)N[C@@H](Cc1ccc(-c2ccccc2)cc1)C(=O)O`: the negative logarithm of the Ki (pKi) is 9.55 at Neprilysin, 8.85 in assay [1], 8.49 in assay [2] and 4.96 at Carboxypeptidase A1.
For `CCCC[C@H](S)C(=O)N[C@@H](Cc1ccc(-c2ccccc2)cc1)C(=O)O` the same measures were 8.92, 8.74, 8.03 and 5.05.
Take `O=C(N[C@@H](Cc1ccc(-c2ccccc2)cc1)C(=O)O)[C@H](S)Cc1ccccc1`: the pKi at Neprilysin is 8.89; in assay [1] it was 5.85; in assay [2], 6.28; on Carboxypeptidase A1 it was 6.51.
Taken in the same sequence, the figures for `O=C(O)[C@H](Cc1ccc(-c2ccccc2)cc1)NC(=O)[C@@H](S)C1CCCCC1` were 5.89, 7.19, 4.89 and 4.92.
On to `CC[C@@H](C)[C@H](S)C(=O)N[C@@H](Cc1ccc(-c2ccccc2)cc1)C(=O)O`, for which the negative-log Ki (pKi) is 7.57 at Neprilysin, 8.82 in assay [1], 6.31 in assay [2] and 4.96 at Carboxypeptidase A1.
`O=C(CS)N[C@@H](Cc1ccc(-c2ccccc2)cc1)C(=O)O`: the negative logarithm of the Ki (pKi) is 7.89 on Neprilysin, 6.49 in assay [1], 7.80 in assay [2] and 5.77 on Carboxypeptidase A1.
As to `CC[C@H](S)C(=O)N[C@@H](Cc1ccc(-c2ccccc2)cc1)C(=O)O`, the pKi at Neprilysin is 9.10; in assay [1], 8.85; in assay [2], 8.07; on Carboxypeptidase A1, 5.03.
On to `C[C@H](S)C(=O)N[C@@H](Cc1ccc(-c2ccccc2)cc1)C(=O)O`, for which the pKi was 7.64 on Neprilysin, 8.16 in assay [1], 7.68 in assay [2] and 4.85 on Carboxypeptidase A1.
In the case of `O=C(O)[C@H](Cc1ccc(-c2ccccc2)cc1)NC(=O)[C@@H](S)C1CCC1`, the pKi was 8.27 on Neprilysin, 8.62 in assay [1], 6.21 in assay [2] and 4.92 on Carboxypeptidase A1.
As for `O=C(O)[C@H](Cc1ccc(-c2ccccc2)cc1)NC(=O)[C@@H](S)Cc1ccc2ccccc2c1`, the pKi at Neprilysin was 6.85; in assay [1], 6.26; in assay [2], 6.68; on Carboxypeptidase A1, 4.49.
Take `O=C(O)[C@H](Cc1ccc(-c2ccccc2)cc1)NC(=O)[C@@H](S)Cc1ccccc1`: the pKi at Neprilysin was 8.96; in assay [1], 7.07; in assay [2], 7.52; on Carboxypeptidase A1 it was 5.92.
For `O=C(O)[C@H](Cc1ccc(-c2ccccc2)cc1)NC(=O)[C@@H](S)c1ccccc1`, the negative-log Ki (pKi) at Neprilysin was 6.39; in assay [1], 7.08; in assay [2], below 5.00.
`O=C(O)[C@H](Cc1ccc(-c2ccccc2)cc1)NC(=O)[C@@H](S)CC1CCCCC1`: the negative logarithm of the Ki (pKi) was 6.89 on Neprilysin, 6.38 in assay [1], 6.08 in assay [2] and 4.77 on Carboxypeptidase A1.
Taken in the same sequence, the figures for `O=C(O)[C@H](Cc1ccc(-c2ccccc2)cc1)NC(=O)[C@@H](S)C1CCCC1` were 7.42, 8.74, 6.15 and 4.92.
Take `O=C(O)[C@H](Cc1ccc(-c2ccccc2)cc1)NC(=O)[C@@H](S)CCc1ccccc1`: the pKi is 8.59 at Neprilysin, 6.07 in assay [1], 7.03 in assay [2] and 5.30 on Carboxypeptidase A1.
Take `CC(C)(S)C(=O)N[C@@H](Cc1ccc(-c2ccccc2)cc1)C(=O)O`: the negative logarithm of the Ki (pKi) on Neprilysin was 6.14; in assay [1], 5.64; in assay [2], 5.47.
On to `CC(C)(C)C[C@H](S)C(=O)N[C@@H](Cc1ccc(-c2ccccc2)cc1)C(=O)O`, for which the negative logarithm of the Ki (pKi) is 8.59 on Neprilysin, 8.15 in assay [1], 5.57 in assay [2] and 4.66 at Carboxypeptidase A1.
For `CC(C)[C@H](S)C(=O)N[C@@H](Cc1ccc(-c2ccccc2)cc1)C(=O)O` the same measures were 7.89, 8.82, 6.70 and 4.77.
For `CC[C@H](C)[C@H](S)C(=O)N[C@@H](Cc1ccc(-c2ccccc2)cc1)C(=O)O` the same measures were 8.62, 8.80, 6.70 and 4.82.

These data come from ChEMBL document CHEMBL1142293, “Thiol-based angiotensin-converting enzyme 2 inhibitors: P1 modifications for the exploration of the S1 subsite” (Bioorg Med Chem Lett, 2008).
